Experimental data as given in ChEMBL document CHEMBL3232922, “Discovery and SAR of 6-alkyl-2,4-diaminopyrimidines as histamine H₄ receptor antagonists” (J Med Chem, 2014).

What was measured:
Histamine H4 receptor [1] = molecular target: T1, Histamine H4 receptor (Homo sapiens, UniProt Q9H3N8); test: Displacement of [3H]histamine from human recombinant histamine H4 receptor expressed in SK-N-MC cells after 45 mins by competition binding analysis; type: cell-based
Histamine H4 receptor [2] = molecular target: T1, Histamine H4 receptor; test: Antagonist activity at human histamine H4 receptor expressed in SK-N-MC cells assessed as reduction of histamine-induced inhibition of cAMP-mediated beta-galactosidase reporter gene activity treated 10 mins prior to histamine challenge by microplate reader analysis; type: functional, cell-based; conditions: read-out: pA2 (converted)
Histamine H4 receptor [3] = molecular target: T1, Histamine H4 receptor; test: Agonist activity at human H4 receptor; conditions: read-out: EC50
[4] = Initial plasma concentration in Sprague-Dawley rat at 2 mg/kg, iv; type: ADME, organism-based; parameters: dose 2 mg/kg, route intravenous
[5] = AUC in Sprague-Dawley rat at 10 mg/kg, po; type: ADME, organism-based; parameters: dose 10 mg/kg, route oral; conditions: plasma
Rattus norvegicus [6] = test: Clearance in Sprague-Dawley rat at 2 mg/kg, iv; type: ADME, organism-based; parameters: dose 2 mg/kg, route intravenous; conditions: in vivo
[7] = Oral bioavailability in Sprague-Dawley rat at 10 mg/kg; type: ADME, organism-based; conditions: in vivo
[8] = Half life in Balb/c mouse at 20 mg/kg, po; type: ADME, organism-based; parameters: dose 20 mg/kg, route oral; conditions: in vivo
Rattus norvegicus [9] = test: Volume of distribution at steady state in Sprague-Dawley rat at 2 mg/kg, iv; type: ADME, organism-based; parameters: dose 2 mg/kg, route intravenous; conditions: in vivo
[10] = AUC in beagle dog at 10 mg/kg, po; type: ADME, organism-based, Canis lupus familiaris; parameters: dose 10 mg/kg, route oral; conditions: plasma
[11] = Volume of distribution at steady state in beagle dog at 2 mg/kg, iv; type: ADME, organism-based, Canis lupus familiaris; parameters: dose 2 mg/kg, route intravenous; conditions: in vivo, read-out: Vdss
[12] = Half life in beagle dog at 2 mg/kg, iv; type: ADME, organism-based, Canis lupus familiaris; parameters: dose 2 mg/kg, route intravenous; conditions: in vivo
[13] = Tmax in Sprague-Dawley rat at 10 mg/kg, po; type: ADME, organism-based; parameters: dose 10 mg/kg, route oral; conditions: in vivo
[14] = AUC in Sprague-Dawley rat at 2 mg/kg, iv; type: ADME, organism-based; parameters: dose 2 mg/kg, route intravenous; conditions: plasma
[15] = Initial plasma concentration in beagle dog at 2 mg/kg, iv; type: ADME, organism-based, Canis lupus familiaris; parameters: dose 2 mg/kg, route intravenous
Canis familiaris [16] = test: AUC in beagle dog at 2 mg/kg, iv; type: ADME, organism-based, Canis lupus familiaris, Plasma; parameters: dose 2 mg/kg, route intravenous; conditions: in vivo
[17] = Half life in Sprague-Dawley rat at 10 mg/kg, po; type: ADME, organism-based; parameters: dose 10 mg/kg, route oral; conditions: in vivo
[18] = Cmax in beagle dog at 10 mg/kg, po; type: ADME, organism-based, Canis lupus familiaris; parameters: dose 10 mg/kg, route oral; conditions: in vivo
Rattus norvegicus [19] = test: Half life in Sprague-Dawley rat at 2 mg/kg, iv; type: ADME, organism-based; parameters: dose 2 mg/kg, route intravenous; conditions: in vivo
[20] = Half life in beagle dog at 10 mg/kg, po; type: ADME, organism-based, Canis lupus familiaris; parameters: dose 10 mg/kg, route oral; conditions: in vivo
[21] = Cmax in Balb/c mouse at 20 mg/kg, po; type: ADME, organism-based; parameters: dose 20 mg/kg, route oral; conditions: in vivo
[22] = Cmax in Sprague-Dawley rat at 10 mg/kg, po; type: ADME, organism-based; parameters: dose 10 mg/kg, route oral; conditions: in vivo
[23] = Tmax in Balb/c mouse at 20 mg/kg, po; type: ADME, organism-based; parameters: dose 20 mg/kg, route oral; conditions: in vivo
[24] = Oral bioavailability in beagle dog at 10 mg/kg; type: ADME, organism-based, Canis lupus familiaris; conditions: in vivo
[25] = Tmax in beagle dog at 10 mg/kg, po; type: ADME, organism-based, Canis lupus familiaris; parameters: dose 10 mg/kg, route oral; conditions: in vivo
[26] = AUC in Balb/c mouse at 20 mg/kg, po; type: ADME, organism-based; parameters: dose 20 mg/kg, route oral; conditions: plasma
Canis familiaris [27] = test: Clearance in beagle dog at 2 mg/kg, iv; type: ADME, organism-based, Canis lupus familiaris; parameters: dose 2 mg/kg, route intravenous; conditions: in vivo
[28] = Oral bioavailability in rat at 10 mg/kg; type: ADME, organism-based; conditions: in vivo
[29] = Cmax in rat at 10 mg/kg, po; type: ADME, organism-based; parameters: dose 10 mg/kg, route oral; conditions: in vivo
Histamine H4 receptor [30] = molecular target: T2, Histamine H4 receptor (Mus musculus, UniProt Q91ZY2); test: Displacement of [3H]histamine from mouse histamine H4 receptor expressed in SK-N-MC cells after 45 mins by competition binding analysis; type: cell-based
T2 sequence (Q91ZY2 whole entry): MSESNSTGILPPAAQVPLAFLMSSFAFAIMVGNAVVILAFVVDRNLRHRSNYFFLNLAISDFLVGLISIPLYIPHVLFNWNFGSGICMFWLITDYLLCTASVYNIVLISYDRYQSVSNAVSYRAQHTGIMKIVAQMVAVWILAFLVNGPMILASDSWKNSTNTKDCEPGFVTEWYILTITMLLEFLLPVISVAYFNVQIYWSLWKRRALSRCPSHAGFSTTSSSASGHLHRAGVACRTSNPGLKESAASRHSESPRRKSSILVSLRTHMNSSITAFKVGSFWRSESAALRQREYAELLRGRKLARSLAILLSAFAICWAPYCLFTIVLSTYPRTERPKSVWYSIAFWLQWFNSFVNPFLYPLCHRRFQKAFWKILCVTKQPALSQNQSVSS
In short: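 Transfected cells expressing the H4 receptor, competition against [3H]histamine. Ki is the geometric mean of at least three independent determinations (each in triplicate), calculated by the Cheng–Prusoff equation.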

Histamine H3 receptor = Histamine H3 receptor (Homo sapiens, UniProt Q9Y5N1); test: Displacement of [3H]N-alpha-methylhistamine from human recombinant histamine H3 receptor expressed in SK-N-MC cells after 45 mins by competition binding analysis; type: cell-based
Chain of Histamine H3 receptor (Q9Y5N1 whole entry): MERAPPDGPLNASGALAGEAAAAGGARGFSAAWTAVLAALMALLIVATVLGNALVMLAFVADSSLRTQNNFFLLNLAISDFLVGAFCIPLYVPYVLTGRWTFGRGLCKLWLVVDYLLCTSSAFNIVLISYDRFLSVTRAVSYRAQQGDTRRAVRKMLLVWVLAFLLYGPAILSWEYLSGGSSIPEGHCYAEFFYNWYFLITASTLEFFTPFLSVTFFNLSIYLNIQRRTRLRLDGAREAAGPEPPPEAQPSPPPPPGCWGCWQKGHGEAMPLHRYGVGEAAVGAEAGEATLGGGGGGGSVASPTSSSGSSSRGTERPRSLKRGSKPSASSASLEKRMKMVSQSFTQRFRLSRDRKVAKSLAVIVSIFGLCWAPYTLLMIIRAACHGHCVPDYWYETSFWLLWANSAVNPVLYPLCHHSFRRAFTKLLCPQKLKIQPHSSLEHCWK

Histamine H4 receptor [31] = molecular target: T2, Histamine H4 receptor; test: Antagonist activity at mouse histamine H4 receptor expressed in SK-N-MC cells assessed as reduction of histamine-induced inhibition of cAMP-mediated beta-galactosidase reporter gene activity treated 10 mins prior to histamine challenge by microplate reader analysis; type: functional, cell-based; conditions: read-out: pA2 (converted)
[32] = Half life in rat at 10 mg/kg, po; type: ADME, organism-based; parameters: dose 10 mg/kg, route oral; conditions: in vivo
[33] = Half life in rat at 2 mg/kg, iv; type: ADME, organism-based; parameters: dose 2 mg/kg, route intravenous; conditions: in vivo
[34] = Permeability from apical to basolateral side in human Caco cells; type: ADME, cell-based; conditions: Caco-2, read-out: permeability
[35] = Volume of distribution at steady state in rat at 2 mg/kg, iv; type: ADME, organism-based; parameters: dose 2 mg/kg, route intravenous; conditions: in vivo, read-out: Vdss
[36] = Half life in rat microsomes; type: ADME, Microsome
[37] = Half life in human microsomes; type: ADME, Microsome
Histamine H4 receptor [38] = molecular target: T2, Histamine H4 receptor; test: Partial agonist activity at mouse histamine H4 receptor
[39] = molecular target: Voltage-gated inwardly rectifying potassium channel KCNH2 (Homo sapiens, UniProt Q12809); test: Inhibition of human ERG channel transfected in HEK293 cells assessed as reduction in delayed rectifier current by patch clamp assay; type: cell-based
Chain of Voltage-gated inwardly rectifying potassium channel KCNH2 (Q12809 whole entry): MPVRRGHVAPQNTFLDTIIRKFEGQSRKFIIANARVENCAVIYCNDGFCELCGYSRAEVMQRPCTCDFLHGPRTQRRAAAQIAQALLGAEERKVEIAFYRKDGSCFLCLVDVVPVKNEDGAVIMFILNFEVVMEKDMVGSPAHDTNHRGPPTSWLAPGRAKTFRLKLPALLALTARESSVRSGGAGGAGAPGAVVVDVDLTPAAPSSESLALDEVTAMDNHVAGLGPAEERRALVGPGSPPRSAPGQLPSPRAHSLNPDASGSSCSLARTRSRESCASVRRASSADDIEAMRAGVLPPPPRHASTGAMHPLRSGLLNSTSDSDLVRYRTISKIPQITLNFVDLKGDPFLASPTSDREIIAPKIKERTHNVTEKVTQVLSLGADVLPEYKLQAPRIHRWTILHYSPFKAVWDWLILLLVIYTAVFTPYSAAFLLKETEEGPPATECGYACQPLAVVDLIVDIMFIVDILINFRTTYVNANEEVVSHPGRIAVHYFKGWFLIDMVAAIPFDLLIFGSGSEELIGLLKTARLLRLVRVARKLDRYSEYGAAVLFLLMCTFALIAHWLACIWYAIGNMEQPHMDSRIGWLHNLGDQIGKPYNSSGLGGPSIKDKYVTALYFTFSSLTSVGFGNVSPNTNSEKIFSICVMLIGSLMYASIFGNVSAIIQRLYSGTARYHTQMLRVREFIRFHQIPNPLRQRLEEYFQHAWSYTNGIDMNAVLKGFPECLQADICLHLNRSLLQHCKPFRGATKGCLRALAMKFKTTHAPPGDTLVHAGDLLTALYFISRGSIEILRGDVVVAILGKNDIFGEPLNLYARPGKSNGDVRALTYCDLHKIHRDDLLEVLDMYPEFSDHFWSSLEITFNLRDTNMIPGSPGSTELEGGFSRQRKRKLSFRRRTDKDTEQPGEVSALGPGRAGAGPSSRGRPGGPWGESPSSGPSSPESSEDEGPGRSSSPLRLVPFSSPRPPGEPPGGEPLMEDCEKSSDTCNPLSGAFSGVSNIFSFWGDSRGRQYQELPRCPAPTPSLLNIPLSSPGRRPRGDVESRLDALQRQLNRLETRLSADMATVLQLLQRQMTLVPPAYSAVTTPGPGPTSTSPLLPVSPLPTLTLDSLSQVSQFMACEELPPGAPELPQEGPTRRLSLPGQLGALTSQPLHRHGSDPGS
In short: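 The delayed rectifier current (IKr) was recorded in hERG-transfected HEK293 cells with the compound at 3 μM.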

[40] = AUC in rat at 2 mg/kg, iv; type: ADME, organism-based; parameters: dose 2 mg/kg, route intravenous; conditions: plasma
hERG (KCNH2) = hERG (KCNH2) (Homo sapiens, UniProt Q12809); test: Inhibition of human ERG channel transfected in HEK293 cells assessed as reduction in delayed rectifier current at 3 uM by patch clamp assay; type: cell-based; conditions: HEK293 cells transfected with human ERG channel
Chain of hERG (KCNH2) (Q12809 whole entry): as above

[41] = Clearance in rat at 2 mg/kg, iv; type: ADME, organism-based; parameters: dose 2 mg/kg, route intravenous; conditions: in vivo
[42] = Permeability from basolateral to apical side in human Caco cells; type: ADME, cell-based; conditions: Caco-2, read-out: permeability

T1 sequence (Q9H3N8 whole entry): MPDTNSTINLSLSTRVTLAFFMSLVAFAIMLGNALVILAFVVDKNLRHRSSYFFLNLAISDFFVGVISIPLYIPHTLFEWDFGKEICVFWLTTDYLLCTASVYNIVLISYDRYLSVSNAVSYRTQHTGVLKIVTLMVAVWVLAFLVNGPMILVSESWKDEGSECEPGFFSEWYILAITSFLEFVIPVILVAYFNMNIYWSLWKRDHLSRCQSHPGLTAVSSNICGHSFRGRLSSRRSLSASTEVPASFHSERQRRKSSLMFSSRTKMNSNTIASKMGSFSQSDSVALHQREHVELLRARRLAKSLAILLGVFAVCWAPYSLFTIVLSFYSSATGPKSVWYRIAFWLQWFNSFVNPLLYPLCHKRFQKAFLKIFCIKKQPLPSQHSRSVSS

Compound `Nc1nc(C2CCCC2)cc(N2C[C@@H]3NCCO[C@@H]3C2)n1` (relative stereo) has a Ki (Histamine H4 receptor [1]) of 520 nM.
`CN[C@@H]1CCN(c2cc(C3CCCC3)nc(N)n2)C1` showed a Kb (Histamine H4 receptor [2]) of 0.251 nM, a Ki (Histamine H4 receptor [1]) of 1.1 nM and an EC50 (Histamine H4 receptor [3]) of over 10 µM.
Compound `CN1CCN(C(=O)c2cc3c([nH]2)CCCC3)CC1` has a Ki (Histamine H4 receptor [1]) of 20 nM.
Compound `CC(C)(C)c1cc(N2CC[C@@H](N)C2)nc(N)n1` has a Kb (Histamine H4 receptor [2]) of 5.01 nM, a Ki (Histamine H4 receptor [1]) of 9.4 nM and an EC50 (Histamine H4 receptor [3]) of over 10 µM.
Work on `Nc1nc(C2CCCC2)cc(N2C[C@H]3NCCO[C@@H]3C2)n1` (racemic) yielded a Kb (Histamine H4 receptor [2]) of 126 nM, a Ki (Histamine H4 receptor [1]) of 56 nM and an EC50 (Histamine H4 receptor [3]) of over 10 µM.
`CN[C@@H]1CCN(c2nc(N)nc3c2CCCC3)C1` gave a Kb (Histamine H4 receptor [2]) of 25.1 nM and an EC50 (Histamine H4 receptor [3]) of over 10 µM.
In the case of `CN[C@@H]1CCN(c2cc(Cc3ccccc3)nc(N)n2)C1`, the C0 [4] is reported as 19 µM, the AUC [5] is reported as 27.8 µM·h and the Kb (Histamine H4 receptor [2]) is reported as 10 nM. It also gave a CL (Rattus norvegicus [6]) of 0.33 L/h/kg, a bioavailability [7] of 50% and a half-life [8] of 312 min. It also gave a Vdss (Rattus norvegicus [9]) of 6.3 L/kg, an AUC [10] of 45 µM·h and a Vd [11] of 15.1 L/kg. For the same compound, the half-life [12] was 558 min, the Tmax [13] was 5 h and the AUC [14] was 11 µM·h. The C0 [15] was 2500 nM, the AUC (Canis familiaris [16]) was 8.1 µM·h and the half-life [17] was 558 min. The Cmax [18] was 4200 nM, the t1/2 (Rattus norvegicus [19]) was 5.3 h and the half-life [20] was 600 min. It also gave a Cmax [21] of 8.5 µM, an EC50 (Histamine H4 receptor [3]) of over 10 µM and a Cmax [22] of 1600 nM. The Tmax [23] was 30 min, the bioavailability [24] was 112% and the Tmax [25] was 0.6 h. For the same compound, the AUC [26] was 60 µM·h.
`CCc1cc(N2CC[C@@H](N)C2)nc(N)n1` gave a Kb (Histamine H4 receptor [2]) of 12.6 nM and an EC50 (Histamine H4 receptor [3]) of over 10 µM.
Compound `Nc1nc(C2CCCC2)cc(N2CCNCC2)n1` has a C0 [4] of 25 µM, a CL (Canis familiaris [27]) of 21.19 L/h/kg and an AUC [5] of 8.2 µM·h. The Kb (Histamine H4 receptor [2]) was 0.316 nM, the CL (Rattus norvegicus [6]) was 0.422 L/h/kg and the bioavailability [7] was 20.7%. The bioavailability [28] was 20%, the Cmax [29] was 310 nM and the Vdss (Rattus norvegicus [9]) was 3.1 L/kg. The Ki (Histamine H4 receptor [30]) was 20 nM, the Ki (Histamine H4 receptor [1]) was 1.2 nM and the Ki (Histamine H3 receptor) was 24 nM. For the same compound, the AUC [10] was 30.8 µM·h, the Vd [11] was 24.4 L/kg and the Kb (Histamine H4 receptor [31]) was 10 nM. The half-life [32] was 540 min, the half-life [12] was 646 min and the half-life [33] was 66 min. For the same compound, the Tmax [13] was 2 h, the AUC [14] was 20.6 µM·h and the C0 [15] was 1760 nM. The Papp A→B [34] was 32 ×10⁻⁶ cm/s, the Vd [35] was 2.7 L/kg and the half-life [36] was 86 min. It also gave an AUC (Canis familiaris [16]) of 5.38 µM·h, a half-life [37] of over 100 min and a half-life [17] of 522 min. For the same compound, the Cmax [18] was 1490 nM, the t1/2 (Rattus norvegicus [19]) was 2.2 h and the half-life [20] was 541 min. For the same compound, the EC50 (Histamine H4 receptor [38]) was 7.3 nM, the EC50 (Histamine H4 receptor [3]) was over 10 µM and the INH [39] was over 10 µM. For the same compound, the AUC [40] was 5 µM·h, the inhibition at 3 µM (hERG (KCNH2)) was 21% and the clearance [41] was 0.63 L/h/kg. For the same compound, the Cmax [22] was 600 nM, the bioavailability [24] was 114% and the Papp B→A [42] was 16 ×10⁻⁶ cm/s. It also gave a Tmax [25] of 4 h.
